In ChEMBL document CHEMBL1143324, “New N-substituted 9-azabicyclo[3.3.1]nonan-3alpha-yl phenylcarbamate analogs as sigma2 receptor ligands: synthesis, in vitro characterization, and evaluation as PET imaging and chemosensitization agents” (Bioorg Med Chem, 2009):

Assays:
[1] = Selectivity ratio, Ki for sigma 1 receptor in guinea pig brain homogenates to Ki for sigma 2 receptor in rat liver homogenates; type: tissue-based
[2] = Displacement of [3H]RHM-1 from sigma 2-type opioid receptor in rat liver homogenates; type: tissue-based
[3] = Partition coefficient, log P of the compound; type: physicochemical; details: octanol/water
[4] = target: Sigma non-opioid intracellular receptor 1 (Cavia porcellus, UniProt Q60492); assay: Displacement of [3H](+)-pentazocine from sigma 1-type opioid receptor in guinea pig brain homogenates; type: tissue-based
[5] = target: 5-hydroxytryptamine receptor 4 (Homo sapiens, UniProt Q13639); assay: Binding affinity to 5HT4 receptor
[6] = target: T1, 5-hydroxytryptamine receptor 3A (Homo sapiens, UniProt P46098); assay: Binding affinity to 5HT3 receptor
T1 sequence (P46098 whole entry): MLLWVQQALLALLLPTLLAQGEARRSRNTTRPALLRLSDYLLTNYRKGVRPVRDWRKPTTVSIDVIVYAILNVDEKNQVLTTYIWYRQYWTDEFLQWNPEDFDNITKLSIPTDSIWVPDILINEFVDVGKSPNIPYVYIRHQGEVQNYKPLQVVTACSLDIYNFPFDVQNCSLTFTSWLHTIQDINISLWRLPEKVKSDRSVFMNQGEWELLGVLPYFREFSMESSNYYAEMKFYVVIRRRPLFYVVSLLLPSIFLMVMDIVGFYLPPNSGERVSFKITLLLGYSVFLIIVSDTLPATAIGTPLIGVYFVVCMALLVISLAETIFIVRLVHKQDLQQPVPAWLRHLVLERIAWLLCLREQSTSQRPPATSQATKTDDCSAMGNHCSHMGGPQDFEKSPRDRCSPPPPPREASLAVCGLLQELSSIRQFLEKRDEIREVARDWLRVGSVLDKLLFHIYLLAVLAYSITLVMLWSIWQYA

[7] = system: EMT6; assay: Binding affinity to sigma 2 receptor in mouse EMT6 cell membrane homogenates; type: cell membranes; details: tested as the 18F-labelled form
[8] = Biodistribution in tumor of iv dosed mouse EMT6 cells bearing BALB/c mouse after 2 hrs; type: ADME, organism-based, Neoplasm; details: in vivo
In short: (§1)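 Female BALB/c mice were implanted s.c. in the scapular region with ~5×10^5 EMT-6 cells in PBS 11 days earlier, giving tumors of ~100-150 mg. The 18F tracer (~20 µCi per 150 µL, in 10% ethanol/90% water) was given via tail vein, and mice were killed at 5 min, 30 min, 1 h or 2 h. Tissues were weighed and gamma-counted against a diluted injected-dose standard, giving %ID/g.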

[9] = Ratio of drug level in tumor to fat of mouse EMT6 cells bearing BALB/c mouse after 30 mins; type: ADME, cell-based; details: emt6, 0.5 h
In short: (§2)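 Tumor-to-tissue ratios were calculated from %ID/g values at 5 min, 30 min, 1 h and 2 h. The 18F tracer (~20 µCi, tail vein, 10% ethanol/90% water) was given to female BALB/c mice bearing s.c. EMT-6 tumors (~5×10^5 cells implanted 11 days prior; ~100-150 mg). Tissues were gamma-counted against a diluted standard of the injected dose.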

[10] = system: Brain; assay: Biodistribution in iv dosed mouse EMT6 cells bearing BALB/c mouse brain after 1 hr; type: ADME, organism-based; details: in vivo; in short: as §1
[11] = Ratio of drug level in tumor to muscle of mouse EMT6 cells bearing BALB/c mouse after 5 mins; type: ADME, cell-based; details: emt6, 5 min; in short: as §2
[12] = system: Kidney; assay: Biodistribution in iv dosed mouse EMT6 cells bearing BALB/c mouse kidney after 1 hr; type: ADME, organism-based; details: in vivo; in short: as §1
[13] = Ratio of drug level in tumor to fat of mouse EMT6 cells bearing BALB/c mouse after 1 hr; type: ADME, cell-based; details: emt6, 1 h; in short: as §2
[14] = Ratio of drug level in tumor to muscle of […] EMT6 cells bearing BALB/c mouse after 2 hrs; type: ADME, cell-based; details: emt6, 2 h
[15] = Ratio of drug level in tumor to fat of mouse EMT6 cells bearing BALB/c mouse after 5 mins; type: ADME, cell-based; details: emt6, 5 min; in short: as §2
[16] = system: Bone; assay: Biodistribution in iv dosed mouse EMT6 cells bearing BALB/c mouse bone after 2 hrs; type: ADME, organism-based, Bone element; details: in vivo; in short: as §1
[17] = system: Blood; assay: Biodistribution in iv dosed mouse EMT6 cells bearing BALB/c mouse blood after 1 hr; type: ADME, organism-based; details: in vivo; in short: as §1
[18] = system: Brain; assay: Biodistribution in iv dosed mouse EMT6 cells bearing BALB/c mouse brain after 30 mins; type: ADME, organism-based; details: in vivo, 0.5 h; in short: as §1
[19] = system: Muscle tissue; assay: Biodistribution in iv dosed mouse EMT6 cells bearing BALB/c mouse muscle after 1 hr; type: ADME, organism-based; details: in vivo; in short: as §1
[20] = Ratio of drug level in tumor to muscle of mouse EMT6 cells bearing BALB/c mouse after 2 hrs; type: ADME, cell-based; details: emt6, 2 h; in short: as §2
[21] = system: Heart; assay: Biodistribution in iv dosed mouse EMT6 cells bearing BALB/c mouse heart after 5 mins; type: ADME, organism-based; details: in vivo; in short: as §1
[22] = Ratio of drug level in tumor to muscle of […] EMT6 cells bearing BALB/c mouse after 1 hr; type: ADME, cell-based; details: emt6, 1 h
[23] = system: Heart; assay: Biodistribution in iv dosed mouse EMT6 cells bearing BALB/c mouse heart after 30 mins; type: ADME, organism-based; details: in vivo, 0.5 h; in short: as §1
[24] = system: Liver; assay: Biodistribution in iv dosed mouse EMT6 cells bearing BALB/c mouse liver after 30 mins; type: ADME, organism-based; details: in vivo, 0.5 h; in short: as §1
[25] = Ratio of drug level in tumor to muscle of mouse EMT6 cells bearing BALB/c mouse after 30 mins; type: ADME, cell-based; details: emt6, 0.5 h; in short: as §2
[26] = Ratio of drug level in tumor to muscle of […] EMT6 cells bearing BALB/c mouse after 5 mins; type: ADME, cell-based; details: emt6, 5 min
[27] = Ratio of drug level in tumor to blood of mouse EMT6 cells bearing BALB/c mouse after 5 mins; type: ADME, cell-based; details: emt6, 5 min; in short: as §2
[28] = Ratio of drug level in tumor to fat of mouse EMT6 cells bearing BALB/c mouse after 2 hrs; type: ADME, cell-based; details: emt6, 2 h; in short: as §2
[29] = Ratio of drug level in tumor to muscle of […] EMT6 cells bearing BALB/c mouse after 30 mins; type: ADME, cell-based; details: emt6, 0.5 h
[30] = Ratio of drug level in tumor to blood of mouse EMT6 cells bearing BALB/c mouse after 1 hr; type: ADME, cell-based; details: emt6, 1 h; in short: as §2
[31] = Ratio of drug level in tumor to muscle of mouse EMT6 cells bearing BALB/c mouse after 1 hr; type: ADME, cell-based; details: emt6, 1 h; in short: as §2
[32] = system: Liver; assay: Biodistribution in iv dosed mouse EMT6 cells bearing BALB/c mouse liver after 5 mins; type: ADME, organism-based; details: in vivo; in short: as §1
[33] = system: Blood; assay: Biodistribution in iv dosed mouse EMT6 cells bearing BALB/c mouse blood after 30 mins; type: ADME, organism-based; details: in vivo, 0.5 h; in short: as §1
[34] = Ratio of drug level in tumor to blood of mouse EMT6 cells bearing BALB/c mouse after 2 hrs; type: ADME, cell-based; details: emt6, 2 h; in short: as §2
[35] = system: Muscle tissue; assay: Biodistribution in iv dosed mouse EMT6 cells bearing BALB/c mouse muscle after 30 mins; type: ADME, organism-based; details: in vivo, 0.5 h; in short: as §1
[36] = Biodistribution in tumor of iv dosed mouse EMT6 cells bearing BALB/c mouse after 5 mins; type: ADME, organism-based, Neoplasm; details: in vivo; in short: as §1
[37] = Ratio of drug level in tumor to blood of mouse EMT6 cells bearing BALB/c mouse after 30 mins; type: ADME, cell-based; details: emt6, 0.5 h; in short: as §2

Sequence of Sigma non-opioid intracellular receptor 1 (Q60492 whole entry): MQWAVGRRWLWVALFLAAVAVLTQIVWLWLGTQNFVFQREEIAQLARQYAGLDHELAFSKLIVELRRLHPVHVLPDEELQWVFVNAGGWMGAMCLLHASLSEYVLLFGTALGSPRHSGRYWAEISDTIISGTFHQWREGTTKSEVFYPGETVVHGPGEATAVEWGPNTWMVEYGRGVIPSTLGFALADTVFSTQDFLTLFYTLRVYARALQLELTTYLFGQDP
Sequence of 5-hydroxytryptamine receptor 4 (Q13639 whole entry): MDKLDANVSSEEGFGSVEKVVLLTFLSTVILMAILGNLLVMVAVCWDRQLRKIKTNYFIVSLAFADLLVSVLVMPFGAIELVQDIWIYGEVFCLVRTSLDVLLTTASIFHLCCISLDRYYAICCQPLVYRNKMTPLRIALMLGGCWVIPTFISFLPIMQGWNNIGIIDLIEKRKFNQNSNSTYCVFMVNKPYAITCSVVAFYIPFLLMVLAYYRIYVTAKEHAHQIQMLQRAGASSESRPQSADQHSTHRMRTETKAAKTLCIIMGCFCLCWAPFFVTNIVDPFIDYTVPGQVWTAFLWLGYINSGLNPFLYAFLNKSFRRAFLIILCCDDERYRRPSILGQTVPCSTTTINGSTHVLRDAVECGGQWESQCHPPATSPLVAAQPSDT

SMILES: COc1ccc(C)cc1NC(=O)OC1CC2CCCC(C1)N2Cc1cccnc1 (configuration not stated)
- Ratio Ki [1]: 13
- Ki [2]: 184 nM
- logP [3]: 2.7
- Ki [4]: 2350 nM

SMILES: COc1ccc(C)cc1NC(=O)OC1CC2CCCC(C1)N2Cc1ccc(N(C)C)cc1 (configuration not stated)
- Ratio Ki [1]: 557
- Ki [2]: 2.58 nM
- logP [3]: 3.02
- Ki [4]: 1440 nM

SMILES: COc1ccc(C)cc1NC(=O)OC1CC2CCCC(C1)N2Cc1ccc(F)nc1 (configuration not stated)
- Ratio Ki [1]: 4
- Ki [2]: 572 nM
- logP [3]: 3.21
- Ki [4]: 2510 nM

SMILES: COc1ccc(C)cc1NC(=O)OC1CC2CCCC(C1)N2CCc1ccc(N(C)C)cc1 (configuration not stated)
- Ratio Ki [1]: 10
- Ki [2]: 195 nM
- logP [3]: 3.36
- Ki [4]: 1870 nM

SMILES: COc1ccc(C)cc1NC(=O)OC1CC2CCCC(C1)N2Cc1ccc(SC)cc1 (configuration not stated)
- Ki [2]: 8190 nM
- logP [3]: 3.92
- Ki [4]: 2020 nM

SMILES: COc1ccc(C)cc1NC(=O)OC1CC2CCCC(C1)N2CCc1ccc(CCF)cc1 (configuration not stated)
- Ratio Ki [1]: 10
- Ki [2]: 276 nM
- logP [3]: 3.69
- Ki [4]: 2630 nM

SMILES: CCn1c(=O)n(C(=O)NC2CC3CCC(C2)N3C)c2ccccc21 (configuration not stated)
- Ki [5]: 13 nM
- Ki [2]: 32 nM
- Ki [6]: 1 nM
- Ki [4]: 6300 nM

SMILES: COc1ccc(CN2C3CCCC2CC(OC(=O)Nc2cc(C)ccc2OC)C3)cc1 (configuration not stated)
- Ratio Ki [1]: 8
- Ki [2]: 40.7 nM
- logP [3]: 3.3
- Ki [4]: 323 nM

SMILES: C=CCN1C2CCCC1CC(OC(=O)Nc1cc(C)ccc1OC)C2 (configuration not stated)
- Ratio Ki [1]: 15
- Ki [2]: 85.9 nM
- logP [3]: 2.86
- Ki [4]: 1260 nM

SMILES: COc1ccc(C)cc1NC(=O)OC1CC2CCCC(C1)N2Cc1ccccc1 (configuration not stated)
- Ki [5]: > 1000 nM
- Ki [2]: 3.1 nM
- Ki [6]: > 1000 nM

SMILES: COc1ccc(C)cc1NC(=O)OC1CC2CCCC(C1)N2CCF (configuration not stated)
- Ratio Ki [1]: 14
- Ki [2]: 143 nM
- logP [3]: 2.85
- Ki [4]: 2000 nM

SMILES: COc1ccc(C)cc1NC(=O)OC1CC2CCCC(C1)N2Cc1ccncc1 (configuration not stated)
- Ratio Ki [1]: 3
- Ki [2]: 522 nM
- logP [3]: 2.94
- Ki [4]: 1560 nM

SMILES: O=C(CCCN1CCC(O)(c2ccc(Cl)cc2)CC1)c1ccc(F)cc1 [HALOPERIDOL]
- logP [3]: 3.36

SMILES: COc1ccc(C)cc1NC(=O)OC1CC2CCCC(C1)N2Cc1ccc(CCF)cc1 (configuration not stated)
- Ratio Ki [1]: 2090
- Activity [7]: 2 nM
- Ki [2]: 0.82 nM
- Ki [4]: 1710 nM

SMILES: COc1ccc(C)cc1C(=O)NCCCCN1CCc2cc(OO)c(OO)cc2C1
- Ki [2]: 10.3 nM
- Ki [4]: 3080 nM

SMILES: COc1ccc(C)cc1NC(=O)OC1CC2CCCC(C1)N2Cc1ccc(CC[18F])cc1 (configuration not stated)
- Activity [8]: 4.08 % ID/g
- Activity [9]: 0.45 % ID/g
- Activity [10]: 1.55 % ID/g
- Activity [11]: 0.3 % ID/g
- Activity [12]: 10.38 % ID/g
- Activity [13]: 0.41 % ID/g
- Activity [14]: 0.82 % ID/g
- Activity [15]: 0.65 % ID/g
- Activity [16]: 5.68 % ID/g
- Activity [17]: 0.93 % ID/g
- Activity [18]: 2.12 % ID/g
- Activity [19]: 1.92 % ID/g
- Activity [20]: 2.53 % ID/g
- Activity [21]: 18.49 % ID/g
- Activity [22]: 0.42 % ID/g
- Activity [23]: 3.7 % ID/g
- Activity [24]: 28.5 % ID/g
- Activity [25]: 1.32 % ID/g
- Activity [26]: 0.01 % ID/g
- Activity [27]: 0.82 % ID/g
- Activity [28]: 0.32 % ID/g
- Activity [29]: 0.22 % ID/g
- Activity [30]: 3.86 % ID/g
- Activity [31]: 1.92 % ID/g
- Activity [32]: 21.14 % ID/g
- Activity [33]: 0.99 % ID/g
- Activity [34]: 6.96 % ID/g
- Activity [35]: 2.9 % ID/g
- Activity [36]: 1.39 % ID/g
- Activity [37]: 3.67 % ID/g

SMILES: COc1ccc(CCN2C3CCCC2CC(OC(=O)Nc2cc(C)ccc2OC)C3)cc1 (configuration not stated)
- Ratio Ki [1]: 4
- Ki [2]: 126 nM
- logP [3]: 3.22
- Ki [4]: 447 nM
